Reference: ChEMBL document CHEMBL1250520, “Antitumor agents. 280. Multidrug resistance-selective desmosdumotin B analogues” (2010)
Activity calls are given as the source filed them. The calls are words filed in the database; no cut-off is given here.

Legend:
[1] = Anticancer activity against human KBVIN cells after 3 days by SRB assay; format: functional; settings: 72 h, read-out: ED50 (the source's name)
Procedure, shortened: (§1)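 Cells seeded at 1500–7500 per well, compounds added from DMSO-diluted stock, grown 3 days in RPMI-1640 with 25mM HEPES, 0.25% sodium bicarbonate, 10% FBS and kanamycin. Attached cells fixed in cold 50% TCA, stained with 0.4% sulforhodamine B, absorbance read at 562 nm after dye solubilization. ED50 is the 50% growth-reduction concentration, averaged from at least three independent determinations.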

KB = assay: Anticancer activity against human KB cells after 3 days by SRB assay; format: functional; settings: 72 h, read-out: ED50 (the source's name); procedure, shortened: as §1
[2] = Selectivity ratio of ED50 for human KB cells to ED50 for human KBVIN cells; format: functional
Procedure, shortened: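 Ratio of KB ED50 to KB-VIN ED50. Both values come from a 3-day sulforhodamine B assay with absorbance read at 562 nm. Cells were seeded at 1500–7500 per well and dosed from DMSO-diluted stock. Each ED50 is the mean of at least three independent determinations.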

[3] = Anticancer activity against vincristine-resistant human Hep3B cells after 3 days by SRB assay; format: functional, Hep 3B2; settings: 72 h
[4] = Anticancer activity against human Hep3B cells after 3 days by SRB assay; format: functional, Hep 3B2; settings: 72 h
Hep 3B2 = assay: Selectivity ratio of GI50 for human Hep3B cells to ED50 vincristine-resistant Hep3B cells; format: functional
KBVIN = assay: Inhibition of Pgp efflux pump in human KBVIN cells by calcein AM assay; format: cell-based
Procedure, shortened: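 KB-VIN cells, 10,000 per well, were grown 24 h in RPMI-1640 with 5% FBS. They were preincubated with compounds for 30 min at 37°C, then given fresh medium with 1 µM calcein-AM plus compounds for 30 min at 37°C in the dark. After cold PBS wash and hypotonic Tris-HCl lysis, fluorescence was read at Ex 494/Em 517 nm. Data pooled from two or more independent experiments.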

| SMILES | EC50 (KB) [µM] | EC50 [1] [µM] | Ratio ED50 [2] | GI50 [3] [µM] | GI50 [4] [µM] | RatioGI50 (Hep 3B2) | inhibition (KBVIN) |
| --- | --- | --- | --- | --- | --- | --- | --- |
| CCC1=C(O)c2c(oc(-c3ccc(C(F)(F)F)cc3)cc2=O)C(CC)(CC)C1=O | 35.7 | 10.3 | 3.5 |  |  |  |  |
| CCCOc1ccc(-c2cc(=O)c3c(o2)C(CC)(CC)C(=O)C(CC)=C3O)cc1 | > 50.5 | 29.2 | >2 |  |  |  |  |
| CCC1=C(O)c2c(oc(-c3cc(OC)cc(OC)c3)cc2=O)C(CC)(CC)C1=O | 45.2 | 3.27 | 14 |  |  |  |  |
| CCC1=C(O)c2c(oc(-c3ccc(O)cc3)cc2=O)C(CC)(CC)C1=O | 20.6 | 20.6 | 1 |  |  |  |  |
| CCC1=C(O)c2c(oc(-c3cccc(F)c3)cc2=O)C(CC)(CC)C1=O | > 56.2 | 3.09 | >18 |  |  |  |  |
| CCCc1ccc(-c2cc(=O)c3c(o2)C(CC)(CC)C(=O)C(CC)=C3O)cc1 | > 53 | 12.2 | >4 |  |  |  |  |
| CCC1=C(O)c2c(oc(-c3cc(OC)c(OC)c(OC)c3)cc2=O)C(CC)(CC)C1=O | 46.7 | 5.6 | 8 |  |  |  |  |
| CCC1=C(O)c2c(oc(-c3cc(C)ccc3F)cc2=O)C(CC)(CC)C1=O | 47.3 | 3.24 | 15 |  |  |  |  |
| CCC1=C(O)c2c(oc(-c3ccccc3F)cc2=O)C(CC)(CC)C1=O | > 56.2 | 3.93 | >14 |  |  |  |  |
| CCOc1cccc(-c2cc(=O)c3c(o2)C(CC)(CC)C(=O)C(CC)=C3O)c1OCC | 44.6 | 31.7 | 1.4 |  |  |  |  |
| CCC1=C(O)c2c(oc(-c3cc(C)c(O)c(C)c3)cc2=O)C(CC)(CC)C1=O | 18.3 | 8.9 | 2 |  |  |  |  |
| CCC1=C(O)c2c(oc(-c3cccc(OC(F)(F)F)c3)cc2=O)C(CC)(CC)C1=O | > 47.4 | 9.95 | >5 |  |  |  |  |
| CCC1=C(O)c2c(oc(-c3ccc(C(C)C)cc3)cc2=O)C(CC)(CC)C1=O | 8.13 | 1.08 |  |  |  |  |  |
| CCC1=C(O)c2c(oc(-c3ccc(COC)cc3)cc2=O)C(CC)(CC)C1=O | > 52.4 | 3.4 | 15 |  |  |  |  |
| CCC1=C(O)c2c(oc(-c3ccc(OC(F)(F)F)cc3)cc2=O)C(CC)(CC)C1=O | 36.5 | 9.95 | 4 |  |  |  |  |
| CCC1=C(O)c2c(oc(-c3cccc(OC)c3OC)cc2=O)C(CC)(CC)C1=O | 35.2 | 4.02 | 9 |  |  |  |  |
| CCC1=C(O)c2c(oc(-c3ccccc3OC)cc2=O)C(CC)(CC)C1=O | 40.8 | 3.26 | 13 |  |  |  |  |
| CCC1=C(O)c2c(oc(-c3ccc(O)c(C)c3C)cc2=O)C(CC)(CC)C1=O | 6.5 | 2.75 | 2 |  |  |  |  |
| CCC1=C(O)c2c(oc(-c3ccc(SC)cc3)cc2=O)C(CC)(CC)C1=O | > 52.1 | 1.38 | >38 |  |  |  |  |

| SMILES | EC50 (KB) [µM] | EC50 [1] [µM] | Ratio ED50 [2] | GI50 [3] [µM] | GI50 [4] [µM] | RatioGI50 (Hep 3B2) | inhibition (KBVIN) |
| --- | --- | --- | --- | --- | --- | --- | --- |
| CCC1=C(O)c2c(oc(-c3cc(C)cc(C)c3)cc2=O)C(CC)(CC)C1=O | 45.5 | 0.45 | 100 |  |  |  |  |
| CC[C@]1(O)C[C@H]2CN(CCc3c([nH]c4ccccc34)[C@@](C(=O)OC)(c3cc4c(cc3OC)N(C=O)[C@H]3[C@@](O)(C(=O)OC)[C@H](OC(C)=O)[C@]5(CC)C=CCN6CC[C@]43[C@@H]65)C2)C1 [VINCRISTINE] |  |  |  | 6.86 | 0.0029 |  |  |
| CCC1=C(O)c2c(oc(-c3ccc(CC)cc3)cc2=O)C(CC)(CC)C1=O [6,8,8-TRIETHYL-4-ETHYL DESMOSDUMOTIN B] | 21.9 | 0.07 | 320 | 0.72 | 6.09 | 8.5 | Active |
| CCCCc1ccc(-c2cc(=O)c3c(o2)C(CC)(CC)C(=O)C(CC)=C3O)cc1 | 111 | 37 | 3 |  |  |  |  |
| CCC1=C(O)c2c(oc(-c3cccc(C(F)(F)F)c3)cc2=O)C(CC)(CC)C1=O | 35.7 | 5.42 | 6.6 |  |  |  |  |
| CCC1=C(O)c2c(oc(-c3ccc(CBr)cc3)cc2=O)C(CC)(CC)C1=O | > 46.5 | 27.9 | >2 |  |  |  |  |
| CCOc1ccc(-c2cc(=O)c3c(o2)C(CC)(CC)C(=O)C(CC)=C3O)cc1 | > 52.4 | 7.54 | >7 |  |  |  |  |
| CCC1=C(O)c2c(oc(-c3ccc(C)cc3)cc2=O)C(CC)(CC)C1=O [6,8,8-TRIETHYL-4-METHYL DESMOSDUMOTIN B] | 39.2 | 0.08 | 460 | 0.35 | 7.31 | 21 | Active |
| CCC1=C(O)c2c(oc(-c3ccc(Br)cc3)cc2=O)C(CC)(CC)C1=O | > 48.1 | 15.7 | 3 |  |  |  |  |
| CCC1=C(O)c2c(oc(-c3cc(Cl)c(OC)c(OC)c3)cc2=O)C(CC)(CC)C1=O | 21.8 | 8.4 | 3 |  |  |  |  |
| CCC1=C(O)c2c(oc(-c3ccc(OC)c(OC)c3OC)cc2=O)C(CC)(CC)C1=O | 9.4 | 1.57 | 6 |  |  |  |  |
| CCC1=C(O)c2c(oc(-c3ccccc3C)cc2=O)C(CC)(CC)C1=O [6,8,8-TRIETHYL-2-METHYL DESMOSDUMOTIN B] | 40.9 | 2.41 | 17 |  |  |  |  |
| CCC1=C(O)c2c(oc(-c3ccccc3C(F)(F)F)cc2=O)C(CC)(CC)C1=O | 45.6 | 43.1 | 1 |  |  |  |  |
| CCC1=C(O)c2c(oc(-c3cccc(C)c3C)cc2=O)C(CC)(CC)C1=O | 3.1 | 0.85 | 4 |  |  |  |  |
| CCC1=C(O)c2c(oc(-c3ccc(C(C)(C)C)cc3)cc2=O)C(CC)(CC)C1=O | 29.3 | 17.4 | 2 |  |  |  |  |
| CC(=O)O[C@H]1C(=O)[C@@]2(C)[C@H]([C@H](OC(=O)c3ccccc3)[C@]3(O)C[C@H](OC(=O)[C@H](O)[C@@H](NC(=O)c4ccccc4)c4ccccc4)C(C)=C1C3(C)C)[C@]1(OC(C)=O)CO[C@@H]1C[C@@H]2O [PACLITAXEL] |  |  |  | 16.2 | 0.0004 |  |  |
| CCC1=C(O)c2c(oc(-c3ccc(F)cc3)cc2=O)C(CC)(CC)C1=O | 33 | 1.85 | 18 |  |  |  |  |
| CCC1=C(O)c2c(oc(-c3cc(C)c(C)cc3C)cc2=O)C(CC)(CC)C1=O | 8.2 | 4.37 | 2 |  |  |  |  |

Second part, led by results:

| EC50 (KB) [µM] | SMILES | EC50 [1] [µM] | Ratio ED50 [2] | GI50 [3] [µM] | GI50 [4] [µM] | RatioGI50 (Hep 3B2) | inhibition (KBVIN) |
| --- | --- | --- | --- | --- | --- | --- | --- |
| 8.8 | CCC1=C(O)c2c(oc(-c3cc(OC)ccc3OC)cc2=O)C(CC)(CC)C1=O | 2.51 | 4 |  |  |  |  |
| 13.3 | CCC1=C(O)c2c(oc(-c3cccc(OC)c3)cc2=O)C(CC)(CC)C1=O | 1.22 | 11 |  |  |  |  |
| 40.5 | CCC1=C(O)c2c(oc(-c3ccc(F)c(C)c3)cc2=O)C(CC)(CC)C1=O | 1.62 | 24 |  |  |  |  |
| 14.7 | CCC1=C(O)c2c(oc(-c3ccc(OC)c(OC)c3)cc2=O)C(CC)(CC)C1=O | 1 | 15 |  |  |  |  |
| 39 | CCC1=C(O)c2c(oc(-c3ccc(C)c(Cl)c3)cc2=O)C(CC)(CC)C1=O | 2.15 | 18 |  |  |  |  |
| 26.7 | CCC1=C(O)c2c(oc(-c3ccc(OC)c(F)c3)cc2=O)C(CC)(CC)C1=O | 0.1 | 250 |  |  |  |  |
| 14.5 | CCC1=C(O)c2c(oc(-c3cc(C)ccc3C)cc2=O)C(CC)(CC)C1=O | 3.41 | 4 |  |  |  |  |
| 17.7 | CCC1=C(O)c2c(oc(-c3ccc(OC)cc3)cc2=O)C(CC)(CC)C1=O | 0.68 | 26 |  |  |  |  |
| 35.5 | CCC1=C(O)c2c(oc(-c3ccc(C)c(C)c3)cc2=O)C(CC)(CC)C1=O | 0.71 | 50 |  |  |  |  |
| 20.9 | CCC1=C(O)c2c(oc(-c3ccc(OC)cc3C)cc2=O)C(CC)(CC)C1=O | 2.62 | 8 |  |  |  |  |
| 28.5 | CCC1=C(O)c2c(oc(-c3ccc(OC)c(C)c3)cc2=O)C(CC)(CC)C1=O | 0.1 | 273 |  |  |  |  |
| 36.6 | CCC1=C(O)c2c(oc(-c3cc(C)c(OC)cc3C)cc2=O)C(CC)(CC)C1=O | 7.58 | 5 |  |  |  |  |
| 49.7 | CCC1=C(O)c2c(oc(-c3cccc(C)c3)cc2=O)C(CC)(CC)C1=O | 3.69 | 14 |  |  |  |  |
| 24.9 | CCC1=C(O)c2c(oc(-c3ccc(OC)c(Cl)c3)cc2=O)C(CC)(CC)C1=O | 1.37 | 18 |  |  |  |  |
| 5.43 | CCC1=C(O)c2c(oc(-c3ccc(OC)c(C)c3C)cc2=O)C(CC)(CC)C1=O | 0.28 | 20 |  |  |  |  |
| 10 | CCC1=C(O)c2c(oc(-c3ccc(O)c(O)c3)cc2=O)C(CC)(CC)C1=O | 5.41 | 2 |  |  |  |  |
| 28.1 | CCC1=C(O)c2c(oc(-c3ccc(C)c(F)c3)cc2=O)C(CC)(CC)C1=O | 2.95 | 10 |  |  |  |  |
| 41.2 | CCC1=C(O)c2c(oc(-c3ccc(C)cc3C)cc2=O)C(CC)(CC)C1=O | 8.52 | 5 |  |  |  |  |
